The list is not random: actives were taken first. Their share in the collection is about 1.7%.
TPT1 inhibitor: blocks Candida albicans tRNA 2'-phosphotransferase; recombinant caTPT1, FP RNA substrate dephosphorylation; inhibition, % at 5 µM; 300,000 compounds, 0.81% hits;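 active = inhibition above the mean of all tested compounds plus 3 SD, set per screening campaign, cut at about 24% in these data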;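 note: plate controls were DMSO alone for no effect and ferristatin control at 100 nM for full effect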
Tb MetRS inh: blocks T. brucei methionyl-tRNA synthetase activity | 360,000 compounds, 0.4% hits | inhibition, % at 11.9 µM | purified T. brucei MetRS, ATP depletion, Kinase-Glo luminescence;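 active = inhibition above a per-plate cutoff of the control wells' mean inhibition plus 3 SD, cut at about 5.5% in these data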;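 note: 0% = DMSO wells median and 100% = median of wells with control inhibitor compound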
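Dosing: 11.9 µM compound single dose, 0.9% DMSO; Assay system: purified T. brucei MetRS enzyme; Measured by: Kinase-Glo luciferase luminescence reporting remaining unconsumed ATP; Schedule: 15 min plus 2 h at 25 °C.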
IDE inh: cellular human IDE inhibition | inhibition, % at 5.59 µM | 320,000 compounds, 0.41% hits | HEK cells, FAbetaB cleavage, fluorescence polarization | P14735 | AID 434962;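 active = percent inhibition above the average of all tested compounds plus 3 SD, set per screening campaign, cut at about 16% in these data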;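 note: IDE supplied by intact live HEK cells; FP after avidin binding of uncleaved biotin substrate so inhibition keeps polarization high; 0% = DMSO wells and 100% = 60 µM reference IDE inhibitor Ii1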
HNF4A DNA FP: change in binding of human HNF4 alpha to DNA | activity change, % at 10 µM | 360,000 compounds, 0.3% hits | AID 1224865 | P41235 | HNF4a-FITC DNA binding, fluorescence polarization, 1 h; in the data active = activity change above about 30%, passing the limit was not always enough
Target sequence (P41235 whole entry, looked up): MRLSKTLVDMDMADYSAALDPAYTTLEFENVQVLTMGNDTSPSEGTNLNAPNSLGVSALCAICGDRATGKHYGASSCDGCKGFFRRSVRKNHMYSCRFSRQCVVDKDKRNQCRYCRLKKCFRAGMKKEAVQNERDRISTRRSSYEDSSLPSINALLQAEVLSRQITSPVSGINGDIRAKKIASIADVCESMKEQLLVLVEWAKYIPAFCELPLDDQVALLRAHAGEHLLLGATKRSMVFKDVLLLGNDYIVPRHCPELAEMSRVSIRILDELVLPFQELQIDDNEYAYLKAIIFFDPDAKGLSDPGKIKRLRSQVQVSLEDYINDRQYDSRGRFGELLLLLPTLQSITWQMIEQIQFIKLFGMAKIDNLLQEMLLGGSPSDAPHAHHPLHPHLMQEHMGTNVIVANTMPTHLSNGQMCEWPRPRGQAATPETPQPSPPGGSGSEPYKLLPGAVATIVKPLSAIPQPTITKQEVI
IDE cell activ: activators of human insulin-degrading enzyme in cells; P14735; HEK cells, FAbeta-B cleavage, fluorescence polarization; 0% vehicle, 100% cell-free pure enzyme wells; activation, % at 5.96 µM; 340,000 compounds, 0.073% hits; AID 493087;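 active = activation above the mean of all tested compounds plus 3 SD, set per screening campaign, cut at about 17% in these data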
CSN inh: blocks human CSN-mediated cullin deneddylation; Q92905; Purified CSN, SCF-Nedd8-OG deneddylation, fluorescence polarization; inhibition, % at 12.5 µM; 360,000 compounds, 0.38% hits; AID 651999;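 active = pattern-corrected inhibition above about 35%, with an unprinted fluorescence ratio check between 0.5 and 1.5, limit read from the data, passing the limit was not always enough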;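 note: 0% = enzyme with substrate and 100% = substrate without enzyme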
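Material: human Csn5 produced in HEK293T cells; Input: enzyme 0.24 nM; Reagent: SCFSkp2-Nedd8OG substrate at 10 nM final; Dosing: 12.5 µM compound; Incubation: 90 min reaction at room temperature; Detection: fluorescence polarization of the substrate; Evaluation: % inhibition of substrate cleavage by Csn5; Control set: substrate-only high control, full reaction low control.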
* hit, by the source's call; . = no result shown.

SMILES	TPT1 inhibitor	Tb MetRS inh	IDE inh	HNF4A DNA FP	IDE cell activ	CSN inh
CCN(C(=O)c1ccc2c(SCC(=O)O)c3c(nc2c1)CCC3)c1cc(Cl)ccc1OC	-2.0	0.3	-0.2	2.2	5.1	3.5
O=C(CCCn1c(=O)[nH]c2cc(Cl)ccc2c1=O)NCCCN1CCN(c2ccc(F)cc2)CC1	-4.5	0.0	8.4	0.2	1.1	-0.4
COc1ccc(N/C(C)=C/C(=O)c2ccccc2)cc1	0.5	-1.1	2.0	0.9	2.1	-8.6
O=C(NCc1ccc(F)cc1F)Nc1cnccc1C(F)(F)F	1.4	-0.6	2.4	4.1	-0.8	3.7
CCN/C=C(\C#N)S(=O)(=O)c1ccc(Br)cc1	-0.4	-0.1	1.1	0.8	0.9	99.7*
CC(=O)c1cccc(NC(=O)COC(=O)[C@@H](NC(=O)OCc2ccccc2)C(C)C)c1	1.7	-0.4	-0.3	-4.4	5.5	-14.2
Cc1ccccc1NC(=O)CSc1nc(N)c(C#N)c(-c2cccs2)c1C#N	0.6	8.1*	-4.8	-2.4	-3.2	-1.8
O=C1C(=O)N(Cc2ccccc2)C(=O)N1CCOc1ccccc1	.	-0.1	.	-4.4	.	-8.0
COc1ccc(NC(=O)COC(=O)CCc2ccccc2)c(OC)c1	0.7	-1.1	-0.2	0.5	5.0	4.8
Cc1ccc(Cn2ccc(NC(=O)c3cc(-c4ccco4)on3)n2)cc1	7.2	-0.4	-2.4	16.1	-4.2	51.6*
COc1ccc(NS(=O)(=O)c2ccc(C)c(NC(=O)CN3C(=O)NC4(CCCC4)C3=O)c2)cc1	.	-0.3	-3.4	40.0	6.5	109.5*
Cc1cc(C)n2c(NC3CCCCC3)c(CC(C)C)nc2n1	.	-1.0	.	108.0*	.	-0.6
COc1ccc(S(=O)(=O)/N=C2\C=C(Nc3ccc(O)cc3)C(=O)c3ccccc32)cc1	-0.4	1.7	-8.2	0.9	5.2	13.2
O=C(CSc1nc2ccccc2[nH]1)N1CCN(c2ccc(F)cc2)CC1	1.7	1.1	2.8	1.2	-2.8	5.8
O=c1c2c(nc3cc(-c4ccc(Cl)cc4)[nH]n13)CCS2	-0.1	-0.1	-1.5	-4.4	3.0	41.5*
O=C(NS(=O)(=O)Nc1ccccc1)C1=C(N2CCCC2)COC1=O	.	-0.3	-0.1	3.0	33.9*	-1.6
CCOC(=O)Cn1nc(-c2ccc(Cl)cc2)cc1N	-0.3	-0.4	-3.0	5.5	3.6	48.5*
C=CCn1cc(/C=N/Nc2nc3ccccc3[nH]2)c2ccccc21	-1.0	5.6*	-5.9	-0.1	4.8	0.4
CS(=O)(=O)N(CC(=O)Nc1cc(Cl)ccc1Cl)c1ccccc1	-1.8	-0.4	0.8	4.7	6.1	-0.8
CC(=O)Nc1ccc2c(c1)C(=O)c1ccc(Cl)cc1-2	.	-0.2	.	4.5	-1.3	-2.1
COCCn1c(N)c(C#N)c2nc3ccccc3nc21	0.3	-0.5	7.1	-1.1	-4.3	-0.3
COC(=O)C(C(=O)OC)c1ncccc1[N+](=O)[O-]	-4.6	-0.4	-3.2	-1.9	17.8*	1.0
NC(=O)c1ccc(NC(=O)COC(=O)/C=C/c2ccc(Br)o2)cc1	.	0.2	2.3	-22.1	-1.4	48.2*
COc1ccc(S(=O)(=O)NNC(=O)c2sccc2-n2cccc2)cc1	-6.5	0.1	4.1	30.5*	2.0	-1.5
O=C(CN(c1ccccc1Cl)S(=O)(=O)c1ccccc1)NC1CC2CCC1C2 (stereo not given)	.	0.1	.	0.1	.	2.0
SMILES	TPT1 inhibitor	Tb MetRS inh	IDE inh	HNF4A DNA FP	IDE cell activ	CSN inh
COc1ccccc1/C=N/NC(=O)CC(=O)Nc1ccc(Cl)c(Cl)c1	-2.5	0.8	-1.9	44.4*	-2.0	-3.1
Cc1ccc(F)c(S(=O)(=O)NC(=O)C2(C)CCN2C(=O)Cc2ccccc2)c1 (stereo not given)	.	0.5	.	0.6	.	4.1
CC(NC(=O)/C(C#N)=C1\N=C(NC(=O)c2cccs2)c2ccccc21)c1ccccc1 (stereo not given)	8.7	0.0	-0.3	54.9*	-3.8	15.2
CC1(C)CC(=O)C2=C(C1)N(c1ccc(F)cc1)C(=O)C2(O)C(F)(F)F (stereo not given)	1.6	-0.5	1.9	0.6	-3.2	4.0
O=C(O)CC1S/C(=N/N=C/c2ccc(-c3ccc(Cl)c([N+](=O)[O-])c3)o2)NC1=O (stereo not given)	-2.1	1.1	-2.8	-5.4	1.4	-3.2
CC(NC(=O)c1ccc2c(c1)OCO2)C(c1cccs1)N1CCN(c2ccccc2)CC1 (stereo not given)	1.5	-0.4	3.8	10.1	7.2	-1.0
O=C(NCCCN1CCCCCC1)c1ccc(CS(=O)(=O)Cc2ccccc2F)o1	.	-1.1	.	127.6	6.3	97.2*
CCOc1ccc(N)c(SSc2cc(OCC)ccc2N)c1	0.8	-0.6	14.6	3.5	-13.0	-2.0
O=S(=O)(c1ccccc1F)N1CCN(CCc2ccccc2)CC1	1.9	-0.8	-2.2	-0.4	-2.1	6.2
Cc1ccc(NC(=O)C2CCN(C(=O)c3ccco3)CC2)cc1C	1.8	-0.9	-0.9	1.4	9.5	1.0
COc1ccc(-c2nnc(SCc3csc(N)n3)n2C)cc1	-0.9	-0.5	6.5	37.4*	-4.5	-4.7
Cc1cc(C(=O)Nc2cccc3c2O[C@@H](CN(C)S(C)(=O)=O)[C@H](C)CN([C@@H](C)CO)C3=O)n(C)n1	.	-0.3	3.2	1.0	7.4	-1.1
C=CCc1ccc(OCC(O)CN2CCCCC2)c(OC)c1 (stereo not given)	-2.9	-0.2	0.2	50.3*	4.7	1.1
C(=N\NC1=Nc2cccc3cccc1c23)/c1ccccn1	.	0.3	.	54.4*	-22.7	14.5
O=S(=O)(O)c1cc(O)c2c(O)c(N=Nc3cc(Cl)ccc3O)c(S(=O)(=O)O)cc2c1	-4.2	18.1*	-1.7	-51.1	-0.7	31.5
CC(=O)Nc1ccc(S(=O)(=O)NC(C(=O)O)C(C)O)cc1 (stereo not given)	-0.1	-0.5	-3.4	1.3	10.4	-0.4
O=C(NNc1cc(N2CCCC2)nc(N2CCCC2)n1)c1ccc([N+](=O)[O-])cc1	4.9	0.1	-4.5	2.9	5.9	41.2*

Compound activity as filed in PubChem.
